# Bioassay records deposited in PubChem BioAssay by several laboratories.
# In the library only some 1.9% were active in any assay of this set; here they are far more common.
# NR2E3 ag-1 = NR2E3 agonists in two-hybrid cells, primary screen, cell-based, luminescence, CHO-S, Gal4-NCOR/VP16-NR2E3; 360,000 tested, 0.35% active; Photoreceptor-specific nuclear receptor (Homo sapiens), Q9Y5X4; AID 602229, 2012; inhibition of corepressor binding, % at 3.98 µM; luciferase;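 active = inhibition above the mean of all tested compounds plus 3 SD, cut at about 70% in these data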;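 also: 0% = DMSO with NR2E3 transfected cells and 100% = cells lacking NR2E3 construct; higher means lower luciferase signal from less NR2E3 corepressor binding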
# Target sequence (Q9Y5X4 whole entry, looked up, the tested form may be a part): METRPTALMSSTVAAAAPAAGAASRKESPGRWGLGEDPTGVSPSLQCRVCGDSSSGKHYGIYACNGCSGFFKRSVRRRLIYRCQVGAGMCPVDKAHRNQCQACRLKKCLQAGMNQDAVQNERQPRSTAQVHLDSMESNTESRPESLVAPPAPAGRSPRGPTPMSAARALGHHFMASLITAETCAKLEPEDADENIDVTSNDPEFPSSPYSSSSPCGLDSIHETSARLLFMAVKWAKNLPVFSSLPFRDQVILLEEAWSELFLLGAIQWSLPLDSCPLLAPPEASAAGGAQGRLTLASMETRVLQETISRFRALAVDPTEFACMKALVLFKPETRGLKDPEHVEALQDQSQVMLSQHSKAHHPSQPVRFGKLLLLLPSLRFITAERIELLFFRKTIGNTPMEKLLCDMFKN
# SKN-1 block = suppressors of acrylamide-induced Pgst-4::GFP reporter in worms, primary screen, SKN-1 inhibitor project, whole organism, uHTS, GFP/RFP fluorescence ratio, strain VP596 | C. elegans VP596 Pgst-4::GFP/RFP ratio, 24 h | 360,000 tested, 0.49% active | inhibition, % at 21.8 µM | AID 624304, 2012;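 active = interference check ratio from 0.5 to 1.5 plus GFP to RFP signal ratio inhibition reaching or exceeding a fixed threshold, cut at about 30% in these data, passing the limit was not always enough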
# PG9 binder = binders of HIV-1 gp120 antibody PG9, primary screen, biochemical, TR-FRET; 360,000 tested, 0.43% active; inhibition, % at 6.7 µM; TR-FRET gp120-PG9 antibody binding; HIV-1 gp120 / PG9 antibody interaction; AID 624416, 2012; in the data active = inhibition above about 8.5%
# Rev-erbA mod = modulators of Rev-erb alpha DNA binding, primary screen, biochemical, FITC-DNA, fluorescence polarization, uHTS | activity, % at 10 µM | 370,000 tested, 0.79% active | Rev-erbα–FITC-DNA binding, 90 min | Nuclear receptor subfamily 1 group D member 1 (Homo sapiens), P20393;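 active = activity above about 14%, limit read from the data; passing the limit was not always enough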;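 also: 0% = DMSO wells with 35 nM protein and 100% = DMSO wells with 750 nM protein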
# NR2E3 ag-2 = inhibitors of NR2E3-RetCOR corepressor binding, primary screen, NR2E3 agonist project, biochemical, TR-FRET, GST-NR2E3, biotin-RetCOR; Photoreceptor-specific nuclear receptor (Homo sapiens), Q9Y5X4; 1536-well; inhibition of corepressor binding, % at 4.78 µM; 320,000 tested, 0.12% active;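 active = percent inhibition above the cutoff of mean plus 3 SD of all tested compounds, set per screening campaign, cut at about 20% in these data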;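 also: 0% = DMSO wells and 100% = biotin wells as full block of FRET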
#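 Material – GST-tagged NR2E3 plus biotinylated RetCOR corepressor · Quantity – NR2E3 fusion 1.35 nM · Times – 5 h incubation at 4 °C · Medium – pH 7.5 Tris-based buffer · Technique – TR-FRET, Eu(K)-anti-GST donor, streptavidin-D2 acceptor, ex 340, em 617/671 nm · Benchmarks – high control biotin, low control 0.6% DMSO · Format – 1536-well plates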
# MT1-MMP act inh = blockers of MT1-MMP proenzyme processing, primary screen, HT1080 RFP-PRO-GFP cells, GFP/RFP fluorescence; GFP/RFP ratio fluorescence, overnight; percent of plate control window, DMSO zero; GFP/RFP ratio change, % at 20 µM; 360,000 tested, 0.061% active;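 active = GFP/RFP ratio change of at least 30% with cell ATP level not reduced by more than half and red fluorescence within 50% of control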
#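 Read-out: GFP/RFP fluorescence ratio; Test system: RFP-PRO-GFP reporter HT1080 cells; Compound dosing: single-point 20 µM compound, 1% DMSO; Times: overnight compound exposure at 37 °C.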
# Rev-erbA confirm = modulators of Rev-erb alpha DNA binding, confirmation, biochemical, FITC-DNA, fluorescence polarization, single point. 90 min. shares compounds with Rev-erbA mod. 3,000 tested, 61% active. activation, % at 25 µM;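 active = activation at or above a set limit, or at least 3 SD above the negative control mean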;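 also: 0% = 35 nM protein with DMSO and 100% = 750 nM protein high control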
# RORg counter = modulation of RORgamma DNA binding, dose response, counter-screen for Rev-erb alpha modulator project, biochemical, fluorescence polarization, FITC-DNA. purified RORgamma protein-FITC-DNA binding. shares compounds with Rev-erbA mod. 910 tested, 8% active. IC50, µM;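 active = Compounds whose fitted half-maximal concentration for disrupting protein-DNA binding is below 10 micromolar; the record names Rev-erb in its text, so the target is in doubt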
# The depositor's hits bear a star; i = inactive; . = no result shown.
SMILES,NR2E3 ag-1,SKN-1 block,PG9 binder,Rev-erbA mod,NR2E3 ag-2,MT1-MMP act inh,Rev-erbA confirm,others
CCOC(=O)C1=C(C(=O)OCC)C2N(Cc3ccc(Br)cc3)c3ccccc3[C@@]23C[C@@H](C(=O)OC)N(S(=O)(=O)c2ccc(OC)cc2)C3=N1 (stereo partly specified),.,.,1,-4,.,.,.,
CCCCCCCCN1C(=O)[C@@H](CC(=O)N2CCCCC2)C[C@@]2(C(=O)OC)C1=C[C@H](C(C)(C)C)O[C@@H]2C,.,.,1,-2,.,.,.,
COC(=O)CSc1nc2ccc(C)cc2cc1C#N,-123,-7,-1,0,-3,-21,.,
COc1ccc(OC)c(-c2csc(NC(=O)c3ccc4c(c3)OCO4)n2)c1,-45,-17,-2,49*,3,-7,51*,RORg counter=i
O=S(=O)(c1cccc2nsnc12)N1CCNCC1,-32,-1,-1,25*,2,-6,-5,
Cc1ccc(-c2c(C#N)c(N)nc3c2CCCCC3)cc1,-15,3,0,31*,0,2,20*,
CC(=O)c1sc(NC(=O)c2ccccc2F)nc1-c1ccccc1,-111,0,2,17*,9,1,11,
O=C(C(=O)N1CCC(CNS(=O)(=O)c2ccc(OC(F)(F)F)cc2)CC1)c1cc2ccccc2o1,.,.,-1,3,.,.,.,
Cc1cc(NC(=O)CSc2nc3c(C)c(C)ccc3cc2C)no1,16,-8,-2,25*,-2,-5,15,
CCOC(=O)C1=C(C#N)C(C(=O)OCC)c2ncccc21 (stereo unspecified),5,17,2,34*,.,-5,22*,
Fc1cccc(NC(=S)Nc2cccc3ccccc23)c1,6,14,0,3,1,4,.,
COC(=O)[C@]12CCCCC=C1N(Cc1cccc3ccccc13)C(=O)[C@H](CC(=O)NCc1cccs1)C2,-19,0,0,16*,.,-15,3,
COc1ccc(CC(=O)Nc2ccc(-c3cn4ccc(C)cc4n3)cc2)cc1,-118,4,3,16*,2,2,11,
COc1cccc(C2C(C(=O)c3ccco3)=C(O)C(=O)N2CCN(C)C)c1OC (stereo unspecified),13,5,0,0,-3,-4,.,
COC(=O)c1cc(COc2ccc3c(c2)oc(=O)c2ccccc23)c(C)o1,-7,-13,2,29*,-2,3,24*,
CCc1c(C)c(C#N)c2nc3ccccc3n2c1N(C)C,-5,-12,0,2,0,-7,.,
Cn1ncc2c(Nc3ccccc3Cl)nc(Cl)nc21,-18,23,0,-2,-2,-1,.,
COC(=O)c1ccc(COc2cccc3c2OC(C)(C)C3)cc1,-19,-9,-3,-1,-1,1,.,
Cc1ccc(OCC(=O)NNC(=O)CSc2ncnc3sc(C)c(C)c23)cc1,-8,1,-3,52*,3,-3,16,
